In assay [1] the target is Platelet-derived growth factor receptor beta (Homo sapiens, UniProt P09619). The assay can be described thus: Inhibition of PDGFRbeta by microplate scintillation counting. A digest of the protocol: (§1)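 Substrates: tetra(LRRWSLG) for Aurora A/B; poly(Ala,Glu,Lys,Tyr)6:2:5:1 for PDGFRβ; poly(Glu,Tyr)4:1 for TIE2 and VEGFR2. Stopped with 2% H3PO4.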
The next assay concerns the target Aurora kinase B (Homo sapiens, UniProt Q96GD4). In words: Inhibition of Aurora-B by microplate scintillation counting. Summed up:
as §1

In assay [2] the target is Vascular endothelial growth factor receptor 3 (Homo sapiens, UniProt P35916). In words: Inhibition of VEGFR3 by microplate scintillation counting. Summed up: (§2)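 Radiometric FlashPlate assay using recombinant kinase (10–200 ng/well) with poly(Glu,Tyr)4:1 substrate. Buffer: 60 mM HEPES-NaOH pH 7.5, 3 mM MgCl2, 3 mM MnCl2, 3 µM orthovanadate, 1.2 mM DTT, PEG 20000, 1 µM [γ-33P]-ATP. Run 80 min at 30 °C, stopped with H3PO4, and 33P incorporation counted.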

For assay [3], the target named is T1, Angiopoietin-1 receptor (Homo sapiens, UniProt Q02763). The assay can be described thus: Inhibition of TIE2 by microplate scintillation counting.
The next assay has as its target T2, Aurora kinase A (Homo sapiens, UniProt O14965).
T2 sequence (O14965 whole entry): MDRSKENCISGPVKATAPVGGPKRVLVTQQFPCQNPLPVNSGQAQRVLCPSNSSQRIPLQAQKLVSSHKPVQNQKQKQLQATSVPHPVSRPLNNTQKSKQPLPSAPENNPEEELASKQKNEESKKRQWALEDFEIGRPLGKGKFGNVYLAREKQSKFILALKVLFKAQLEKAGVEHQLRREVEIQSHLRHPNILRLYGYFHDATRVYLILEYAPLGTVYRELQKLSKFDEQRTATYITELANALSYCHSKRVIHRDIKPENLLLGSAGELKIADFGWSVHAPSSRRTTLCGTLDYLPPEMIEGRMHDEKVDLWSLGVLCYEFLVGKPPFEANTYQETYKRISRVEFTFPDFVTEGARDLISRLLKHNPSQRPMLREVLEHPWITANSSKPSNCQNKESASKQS
The assay can be described thus: Inhibition of Aurora-A by microplate scintillation counting. A digest of the protocol: as §1

Assay [4] has as its target Receptor tyrosine-protein kinase erbB-2 (Homo sapiens, UniProt P04626). In words: Inhibition of ERBB2 by microplate scintillation counting. Summed up: as §2
Assay [5] has as its target Vascular endothelial growth factor receptor 2 (Homo sapiens, UniProt P35968). The assay can be described thus: Inhibition of VEGFR2 by microplate scintillation counting.
The target of assay [6] is T3, Epidermal growth factor receptor (Homo sapiens, UniProt P00533). In words: Inhibition of wild type EGF-R by microplate scintillation counting.
Assay [7] deals with T1, Angiopoietin-1 receptor. In words: Inhibition of TIE2 in human HCT116 cells by cellular phosphorylation assay. The format is cell-based, HCT-116. A digest of the protocol: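 TIE2 autophosphorylation in cells expressing the receptor. Compound was applied, cells were stimulated, then lysed with phosphoprotein levels preserved. Phosphorylation was quantified by sandwich ELISA with a receptor-specific capture antibody and anti-phosphotyrosine antibody, relative to the stimulated high control.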

Assay [8] addresses T3, Epidermal growth factor receptor. The assay can be described thus: Inhibition of EGFR in human HCT116 cells by cellular phosphorylation assay.

Chain of Receptor tyrosine-protein kinase erbB-2 (P04626 whole entry): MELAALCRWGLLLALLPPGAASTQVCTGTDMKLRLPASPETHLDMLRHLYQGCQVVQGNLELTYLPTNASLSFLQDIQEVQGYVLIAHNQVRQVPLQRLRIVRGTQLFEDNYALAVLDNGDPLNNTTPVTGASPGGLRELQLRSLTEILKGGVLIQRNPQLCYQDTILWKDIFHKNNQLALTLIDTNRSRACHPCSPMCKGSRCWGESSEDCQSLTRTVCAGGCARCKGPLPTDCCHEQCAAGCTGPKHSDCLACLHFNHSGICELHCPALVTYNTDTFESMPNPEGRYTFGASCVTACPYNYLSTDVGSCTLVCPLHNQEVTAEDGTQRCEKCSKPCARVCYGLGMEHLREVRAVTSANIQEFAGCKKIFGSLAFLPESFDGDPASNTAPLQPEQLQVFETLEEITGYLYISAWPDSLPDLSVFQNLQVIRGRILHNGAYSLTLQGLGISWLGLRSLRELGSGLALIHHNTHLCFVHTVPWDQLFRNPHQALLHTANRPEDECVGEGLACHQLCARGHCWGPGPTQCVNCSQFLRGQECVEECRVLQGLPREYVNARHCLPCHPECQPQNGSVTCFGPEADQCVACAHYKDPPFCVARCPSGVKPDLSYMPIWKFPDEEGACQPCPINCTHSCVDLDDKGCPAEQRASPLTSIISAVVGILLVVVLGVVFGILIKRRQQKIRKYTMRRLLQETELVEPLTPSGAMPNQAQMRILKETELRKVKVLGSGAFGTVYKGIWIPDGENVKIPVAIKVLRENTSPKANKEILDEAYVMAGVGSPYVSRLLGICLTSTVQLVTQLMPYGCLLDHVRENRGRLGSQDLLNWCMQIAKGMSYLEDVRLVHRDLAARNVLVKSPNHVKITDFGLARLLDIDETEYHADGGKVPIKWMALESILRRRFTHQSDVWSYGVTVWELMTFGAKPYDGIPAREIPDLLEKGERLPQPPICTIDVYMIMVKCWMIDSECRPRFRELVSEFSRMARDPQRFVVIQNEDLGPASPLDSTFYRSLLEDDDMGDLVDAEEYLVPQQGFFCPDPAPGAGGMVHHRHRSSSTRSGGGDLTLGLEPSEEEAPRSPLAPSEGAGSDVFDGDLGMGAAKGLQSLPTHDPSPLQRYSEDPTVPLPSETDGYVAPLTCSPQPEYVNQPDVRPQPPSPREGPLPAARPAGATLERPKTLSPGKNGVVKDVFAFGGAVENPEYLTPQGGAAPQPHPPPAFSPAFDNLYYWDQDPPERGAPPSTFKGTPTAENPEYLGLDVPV
T3 sequence (P00533 whole entry): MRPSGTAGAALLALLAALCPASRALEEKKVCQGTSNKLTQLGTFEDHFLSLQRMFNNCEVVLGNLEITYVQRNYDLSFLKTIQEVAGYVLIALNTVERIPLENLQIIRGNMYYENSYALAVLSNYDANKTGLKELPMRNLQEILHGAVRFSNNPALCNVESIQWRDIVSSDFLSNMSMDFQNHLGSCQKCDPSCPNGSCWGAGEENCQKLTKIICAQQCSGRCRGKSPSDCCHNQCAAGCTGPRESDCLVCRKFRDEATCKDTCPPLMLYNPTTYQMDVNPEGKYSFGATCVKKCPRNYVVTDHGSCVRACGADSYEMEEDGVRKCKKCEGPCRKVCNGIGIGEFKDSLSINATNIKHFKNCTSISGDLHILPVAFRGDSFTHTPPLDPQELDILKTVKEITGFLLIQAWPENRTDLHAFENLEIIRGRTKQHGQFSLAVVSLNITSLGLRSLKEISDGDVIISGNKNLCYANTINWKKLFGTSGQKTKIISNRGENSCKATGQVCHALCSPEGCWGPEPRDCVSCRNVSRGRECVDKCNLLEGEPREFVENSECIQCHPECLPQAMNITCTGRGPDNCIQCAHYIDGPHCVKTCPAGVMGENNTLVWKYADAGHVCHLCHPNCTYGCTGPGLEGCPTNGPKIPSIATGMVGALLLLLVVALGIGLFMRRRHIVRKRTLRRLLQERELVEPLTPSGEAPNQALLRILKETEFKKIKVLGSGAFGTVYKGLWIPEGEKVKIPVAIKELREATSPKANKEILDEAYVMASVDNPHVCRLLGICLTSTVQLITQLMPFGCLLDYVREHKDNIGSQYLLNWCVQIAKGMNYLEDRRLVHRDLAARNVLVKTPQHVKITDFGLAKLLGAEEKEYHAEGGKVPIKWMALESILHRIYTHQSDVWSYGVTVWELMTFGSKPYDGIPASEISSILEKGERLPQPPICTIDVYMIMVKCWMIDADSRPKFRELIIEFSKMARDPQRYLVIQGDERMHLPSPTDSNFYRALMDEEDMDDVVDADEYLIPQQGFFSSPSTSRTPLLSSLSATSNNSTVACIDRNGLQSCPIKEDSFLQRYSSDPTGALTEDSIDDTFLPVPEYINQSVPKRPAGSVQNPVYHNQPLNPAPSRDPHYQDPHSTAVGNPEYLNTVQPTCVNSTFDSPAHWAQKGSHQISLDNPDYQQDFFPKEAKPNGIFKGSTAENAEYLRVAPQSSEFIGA
Chain of Platelet-derived growth factor receptor beta (P09619 whole entry): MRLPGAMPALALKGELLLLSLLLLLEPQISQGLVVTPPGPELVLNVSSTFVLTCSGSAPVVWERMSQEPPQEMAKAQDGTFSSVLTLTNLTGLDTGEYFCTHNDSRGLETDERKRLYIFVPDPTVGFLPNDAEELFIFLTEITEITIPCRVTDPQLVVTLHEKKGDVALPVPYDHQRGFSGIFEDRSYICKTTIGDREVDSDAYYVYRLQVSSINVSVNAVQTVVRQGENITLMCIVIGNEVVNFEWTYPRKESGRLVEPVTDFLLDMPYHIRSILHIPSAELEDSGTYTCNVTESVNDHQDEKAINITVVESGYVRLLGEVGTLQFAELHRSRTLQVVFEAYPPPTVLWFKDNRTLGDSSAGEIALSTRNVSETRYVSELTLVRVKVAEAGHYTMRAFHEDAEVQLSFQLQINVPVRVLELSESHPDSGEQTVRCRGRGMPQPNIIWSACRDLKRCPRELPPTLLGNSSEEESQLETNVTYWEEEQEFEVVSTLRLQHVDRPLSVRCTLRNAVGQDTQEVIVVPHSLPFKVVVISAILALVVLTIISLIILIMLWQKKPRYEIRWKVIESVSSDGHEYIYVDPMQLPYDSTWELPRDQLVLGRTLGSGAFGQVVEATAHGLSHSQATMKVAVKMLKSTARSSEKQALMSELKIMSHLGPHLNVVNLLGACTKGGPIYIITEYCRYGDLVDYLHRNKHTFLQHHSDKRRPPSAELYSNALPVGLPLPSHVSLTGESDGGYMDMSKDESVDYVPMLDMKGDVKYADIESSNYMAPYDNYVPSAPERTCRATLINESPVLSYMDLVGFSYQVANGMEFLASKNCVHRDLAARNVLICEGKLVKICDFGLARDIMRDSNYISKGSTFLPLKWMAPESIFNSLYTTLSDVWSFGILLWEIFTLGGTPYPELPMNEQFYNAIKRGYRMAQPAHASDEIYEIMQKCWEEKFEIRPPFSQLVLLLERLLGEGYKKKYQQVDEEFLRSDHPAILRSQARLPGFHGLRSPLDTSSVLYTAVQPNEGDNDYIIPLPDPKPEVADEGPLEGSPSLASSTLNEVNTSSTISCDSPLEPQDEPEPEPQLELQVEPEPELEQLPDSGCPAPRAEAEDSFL
Chain of Vascular endothelial growth factor receptor 2 (P35968 whole entry): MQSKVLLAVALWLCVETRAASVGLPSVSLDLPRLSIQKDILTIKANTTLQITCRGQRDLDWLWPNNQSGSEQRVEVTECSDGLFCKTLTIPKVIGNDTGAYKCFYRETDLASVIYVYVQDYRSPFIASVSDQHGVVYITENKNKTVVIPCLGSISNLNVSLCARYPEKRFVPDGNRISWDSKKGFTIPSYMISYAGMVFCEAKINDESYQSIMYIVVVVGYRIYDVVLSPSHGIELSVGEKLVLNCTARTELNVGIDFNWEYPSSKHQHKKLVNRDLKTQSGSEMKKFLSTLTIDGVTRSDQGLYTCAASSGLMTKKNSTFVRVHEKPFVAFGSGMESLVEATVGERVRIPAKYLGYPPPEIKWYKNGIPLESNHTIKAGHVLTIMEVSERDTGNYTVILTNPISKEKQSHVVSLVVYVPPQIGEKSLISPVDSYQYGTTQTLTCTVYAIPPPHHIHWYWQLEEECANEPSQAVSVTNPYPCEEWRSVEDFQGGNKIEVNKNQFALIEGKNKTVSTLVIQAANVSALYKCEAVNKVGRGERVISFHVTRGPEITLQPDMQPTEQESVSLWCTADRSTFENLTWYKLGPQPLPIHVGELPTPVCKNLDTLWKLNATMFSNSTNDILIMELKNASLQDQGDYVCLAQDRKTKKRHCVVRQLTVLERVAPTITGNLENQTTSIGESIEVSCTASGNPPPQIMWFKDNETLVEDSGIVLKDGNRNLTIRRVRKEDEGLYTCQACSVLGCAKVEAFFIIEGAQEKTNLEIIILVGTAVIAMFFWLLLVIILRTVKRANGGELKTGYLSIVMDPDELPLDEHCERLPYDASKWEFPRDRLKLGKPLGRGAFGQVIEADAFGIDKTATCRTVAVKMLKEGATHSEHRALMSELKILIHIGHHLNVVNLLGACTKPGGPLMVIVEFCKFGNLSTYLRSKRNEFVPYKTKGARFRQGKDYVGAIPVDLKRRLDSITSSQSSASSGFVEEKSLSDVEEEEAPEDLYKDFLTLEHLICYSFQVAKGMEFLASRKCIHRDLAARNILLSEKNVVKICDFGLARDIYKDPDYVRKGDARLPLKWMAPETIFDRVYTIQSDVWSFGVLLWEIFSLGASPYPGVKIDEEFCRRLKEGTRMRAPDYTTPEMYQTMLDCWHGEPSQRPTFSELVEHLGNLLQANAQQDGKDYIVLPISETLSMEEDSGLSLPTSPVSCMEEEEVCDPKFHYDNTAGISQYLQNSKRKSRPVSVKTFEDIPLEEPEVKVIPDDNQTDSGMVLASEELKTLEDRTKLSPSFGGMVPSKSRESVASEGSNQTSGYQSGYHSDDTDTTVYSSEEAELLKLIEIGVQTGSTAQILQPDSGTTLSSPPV

Consider `COc1cc2c(Nc3ccc(-c4nc5ccccc5s4)cc3C)ncnc2cc1OCCCN1CCN(C)CC1`, for which the IC50 in assay [1] is 6700 nM; against Aurora kinase B, 440 nM; in assay [2], 340 nM; at Angiopoietin-1 receptor [3] it was 38 nM; on Aurora kinase A, 340 nM; in assay [4] it was 490 nM.
Consider `COc1cc2c(Nc3ccc(-c4nc5ccc(Cl)cc5s4)cc3)ncnc2cc1OCCCN1CCN(C)CC1`, for which the IC50 in [1] was determined as 8000 nM; against Aurora kinase B, 64 nM; in [5], 2500 nM; in assay [2], 9300 nM; in assay [6] it was 260 nM; at Angiopoietin-1 receptor [3], 410 nM. Besides, the concentration for half-maximal inhibition (IC50) is 54 nM against Aurora kinase A and 2300 nM in assay [4].
`COc1cc2c(Nc3ccc(-c4nc5ccccc5s4)cc3)ncnc2cc1OCCCN1CCN(C)CC1`: the IC50 in assay [1] turned out to be 1400 nM; on Aurora kinase B, 60 nM; in assay [5] it was 12 nM; in assay [2] it was 69 nM; in assay [6], 46 nM; against Angiopoietin-1 receptor [3], 54 nM. Besides, the results for the 50% inhibitory concentration (IC50) (against Aurora kinase A; in assay [4]) were 14 nM and 100 nM, respectively.
On to `COc1cc2c(N(C)c3ccc(-c4nc5ccccc5s4)c(OC)c3)ncnc2cc1OCCCN1CCN(C)CC1`, for which the concentration for half-maximal inhibition (IC50) in assay [1] was more than 10000 nM; against Aurora kinase B it was 8000 nM; in [5], more than 10000 nM; in [2] it was more than 10000 nM; against Angiopoietin-1 receptor [3] it was more than 10000 nM; against Aurora kinase A it was 3300 nM.
As to `COc1cc2c(Nc3ccc(-c4nc5cc(C(F)(F)F)ccc5s4)cc3)ncnc2cc1OCCCN1CCN(C)CC1`, the IC50 is 8200 nM in [1]; 120 nM on Aurora kinase B; more than 10000 nM in assay [5]; more than 10000 nM in assay [2]; more than 10000 nM in [6]; 3300 nM on Angiopoietin-1 receptor [3]. Also, the results for the half-inhibitory concentration (IC50) (on Aurora kinase A; in [4]) were 60 nM and more than 10000 nM, respectively. The EC50 (on Angiopoietin-1 receptor [7]; in assay [8]) was more than 10000 nM in each case.
In the case of `COc1cc2c(Nc3ccc(-c4nc5ccccc5s4)c(O)c3)ncnc2cc1OCCCN1CCN(C)CC1`, the 50% inhibitory concentration (IC50) turned out to be 4500 nM in assay [1]; 59 nM at Aurora kinase B; 380 nM in [5]; 520 nM in assay [2]; 110 nM in assay [6]; 120 nM at Angiopoietin-1 receptor [3]. Also, the figures for the IC50 (against Aurora kinase A; in [4]) were 91 nM and 780 nM, respectively. The figures for the EC50 (at Angiopoietin-1 receptor [7]; in assay [8]) were more than 10000 nM and 33000 nM, respectively.
For the compound `COc1cc2c(Nc3ccc(-c4nc5ccccc5s4)c(C)c3)ncnc2cc1OCCCN1CCN(C)CC1`, the IC50 worked out at 7900 nM in assay [1]; 260 nM against Aurora kinase B; 350 nM in [5]; 1500 nM in assay [2]; 68 nM against Angiopoietin-1 receptor [3]; 230 nM against Aurora kinase A.
Take `COc1cc2c(Nc3ccc(-c4nc5ccc(Cl)cc5s4)cc3F)ncnc2cc1OCCCN1CCN(C)CC1`: the concentration for half-maximal inhibition (IC50) turned out to be 9200 nM in assay [1]; 90 nM at Aurora kinase B; 2250 nM in assay [5]; 3000 nM in [2]; 6200 nM in assay [6]; 615 nM against Angiopoietin-1 receptor [3]. Further, the IC50 at Aurora kinase A is 85 nM; in [4] it was more than 10000 nM.
`COc1cc2c(Nc3ccc(-c4nc5cc(Cl)ccc5s4)cc3)ncnc2cc1OCCCN1CCN(C)CC1`: the IC50 was more than 10000 nM in assay [1]; 62 nM on Aurora kinase B; 610 nM in assay [5]; 1300 nM in assay [2]; more than 10000 nM in assay [6]; 510 nM against Angiopoietin-1 receptor [3]. Besides, the values for the IC50 (at Aurora kinase A; in assay [4]) were 24 nM and more than 10000 nM, respectively. Besides, the EC50 (at Angiopoietin-1 receptor [7]; in [8]) was more than 10000 nM throughout.
Turning to `COc1cc2c(Nc3ccc(-c4nc5ccccc5s4)c(Cl)c3)ncnc2cc1OCCCN1CCN(C)CC1`, the IC50 in assay [1] amounted to 3600 nM; at Aurora kinase B, 78 nM; in [5], 120 nM; in assay [2], 470 nM; at Angiopoietin-1 receptor [3] it was 37 nM; against Aurora kinase A it was 27 nM. Besides, the half-maximal inhibitory concentration (IC50) in assay [4] came to 38 nM. Also, on Angiopoietin-1 receptor [7], the 50% effective concentration (EC50) was determined as 10000 nM.
Take `COc1cc2c(Nc3ccc(-c4nc5ccccc5s4)cc3F)ncnc2cc1OCCCN1CCN(C)CC1`: the half-inhibitory concentration (IC50) in [1] stood at 4400 nM; at Aurora kinase B it was 28 nM; in assay [5], 62 nM; in [2] it was 350 nM; in assay [6], 805 nM; against Angiopoietin-1 receptor [3], 29 nM. The IC50 on Aurora kinase A was determined as 26 nM; in [4] it was 2400 nM. In addition, the EC50 on Angiopoietin-1 receptor [7] was 2100 nM; in assay [8], more than 10000 nM.
Consider `COc1cc2c(Nc3ccc(-c4nc5ccccc5s4)cc3O)ncnc2cc1OCCCN1CCN(C)CC1`, for which the half-inhibitory concentration (IC50) is more than 10000 nM in assay [1]; 270 nM on Aurora kinase B; 280 nM in assay [5]; 4500 nM in assay [2]; 350 nM in [6]; 230 nM at Angiopoietin-1 receptor [3]. Moreover, the IC50 at Aurora kinase A came to 230 nM; in [4], 3600 nM.
Take `COc1cc2c(Nc3ccc(-c4nc5ccccc5s4)cc3OC(F)(F)F)ncnc2cc1OCCCN1CCN(C)CC1`: the IC50 in assay [1] was 9100 nM; at Aurora kinase B, 520 nM; in assay [5] it was more than 10000 nM; in assay [2], more than 10000 nM; in assay [6], more than 10000 nM; at Angiopoietin-1 receptor [3] it was 590 nM. For the same compound, the results for the IC50 (on Aurora kinase A; in [4]) were 290 nM and more than 10000 nM, respectively.
As to `COc1cc2c(Nc3ccc(-c4nc5ccccc5s4)c(OC)c3)ncnc2cc1OCCCN1CCN(C)CC1`, the IC50 turned out to be 2100 nM in assay [1]; 300 nM on Aurora kinase B; 1200 nM in assay [5]; 7100 nM in assay [2]; 2 nM in [6]; 110 nM at Angiopoietin-1 receptor [3]. Further, the IC50 is 120 nM against Aurora kinase A and 5 nM in [4]. For the same compound, the 50% effective concentration (EC50) on Angiopoietin-1 receptor [7] was more than 10000 nM; in [8], 9400 nM.
Turning to `COc1cc2c(Nc3ccc(-c4nc5ccccc5s4)c(F)c3)ncnc2cc1OCCCN1CCN(C)CC1`, the IC50 in assay [1] was 2100 nM; against Aurora kinase B, 27 nM; in [5] it was 44 nM; in assay [2] it was 210 nM; in [6], 430 nM; at Angiopoietin-1 receptor [3] it was 9 nM. Besides, the IC50 at Aurora kinase A was found to be 9 nM; in [4], 300 nM. The 50% effective concentration (EC50) (at Angiopoietin-1 receptor [7]; in [8]) was more than 10000 nM each time.
Take `COc1cc(-c2nc3ccccc3s2)ccc1Nc1ncnc2cc(OCCCN3CCN(C)CC3)c(OC)cc12`: the IC50 in assay [1] is 5100 nM; against Aurora kinase B, 90 nM; in [5] it was 3300 nM; in [2], 1700 nM; in [6], more than 10000 nM; against Angiopoietin-1 receptor [3] it was 330 nM. Further, the concentration for half-maximal inhibition (IC50) against Aurora kinase A is 65 nM; in assay [4], more than 10000 nM. Moreover, the concentration for a half-maximal effect (EC50) (at Angiopoietin-1 receptor [7]; in [8]) was more than 10000 nM each time.
With `COc1cc2c(Nc3ccc(-c4nc5ccc(F)cc5s4)cc3)ncnc2cc1OCCCN1CCN(C)CC1`, the IC50 in [1] amounted to 3400 nM; against Aurora kinase B it was 41 nM; in assay [5] it was 335 nM; in assay [2], 865 nM; in [6] it was 730 nM; on Angiopoietin-1 receptor [3], 235 nM. The values for the half-maximal inhibitory concentration (IC50) (against Aurora kinase A; in assay [4]) were 26 nM and 6950 nM, respectively. Moreover, the EC50 (at Angiopoietin-1 receptor [7]; in assay [8]) was more than 10000 nM throughout.
`COc1ccc2nc(-c3ccc(Nc4ncnc5cc(OCCCN6CCN(C)CC6)c(OC)cc45)cc3)sc2c1`: the IC50 in assay [1] is more than 10000 nM; against Aurora kinase B it was 48 nM; in [5], 690 nM; in [2], 1900 nM; in [6], 200 nM; at Angiopoietin-1 receptor [3], 390 nM. For the same compound, the IC50 against Aurora kinase A stood at 62 nM; in [4] it was 130 nM.

(Values after ChEMBL document CHEMBL1152560, “Substituted 2-arylbenzothiazoles as kinase inhibitors: hit-to-lead optimization” (Bioorg Med Chem, 2009).)
